The values that follow come from ChEMBL document CHEMBL3228044, “Studies on antianaphylactic agents. 6. Synthesis of some metabolites of 6-ethyl-3-(1H-tetrazol-5-yl)chromone and their analogues” (1979).

In test [1] the test system is Rattus norvegicus. Put plainly: Antianaphylactic activity in iv dosed male Sprague-Dawley rat assessed as inhibition of egg albumin/Bordetella pertussis-induced passive cutaneous anaphylaxis reaction. The format is functional. The settings on record: read-out: ID50 (the source's name). Summed up:
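Sera from rats sensitized with im egg albumin plus ip sterilized B. pertussis (collected day 12) were diluted fourfold and injected intradermally into dorsal skin of 8-week rats (~280 g). At 72 h, rats received iv egg albumin 5 mg plus Evans blue 10 mg. Drug in saline or PEG 400 was given iv immediately before challenge. Dye-leakage area (mm2) was read at 30 min. ID50 by least squares on log dose, with 95% confidence limits.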

The subject of test [2] is Rattus norvegicus. Kind of test: Antianaphylactic activity in po dosed male Sprague-Dawley rat assessed as inhibition of egg albumin/Bordetella pertussis-induced passive cutaneous anaphylaxis reaction. The format is functional. The settings on record: read-out: ID50 (the source's name). In short, it runs like this: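 Homologous rat PCA used 72-h skin sensitization with fourfold-diluted anti-egg albumin serum, raised with B. pertussis adjuvant, in 8-week rats (~280 g). Drug was suspended in 3% gum arabic and given orally 5 min before iv challenge with egg albumin 5 mg plus Evans blue 10 mg. Dye-leakage area (mm2) was measured after 30 min. ID50 by least squares on log dose vs area, with 95% confidence limits.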

As for `CCc1ccc2occ(-c3nnnn3[C@@H]3O[C@H](C(=O)[O-])[C@@H](O)[C@H](O)[C@H]3O)c(=O)c2c1.[Na+]`, in the test with Rattus norvegicus [1], the ED50 is over 20 mg/kg.
Turning to `CCc1ccc2occ(-c3nnn[nH]3)c(=O)c2c1`, the ED50 in the test on Rattus norvegicus [1] came to 0.25 mg/kg; with Rattus norvegicus [2], 5.9 mg/kg.
Taken in the same sequence, the figures for `CC(O)c1ccc2occ(-c3nnn[nH]3)c(=O)c2c1` (stereo not given) were 0.56 mg/kg and 13.4 mg/kg.
Taken in the same sequence, the figures for `CC(=O)c1ccc2occ(-c3nnn[nH]3)c(=O)c2c1` were 0.24 mg/kg and 6.6 mg/kg.
For `O=c1c(-c2nnn[nH]2)coc2ccc(CCO)cc12`, in that order: 0.21 mg/kg and over 20 mg/kg.
Turning to `O=c1c(-c2nnn[nH]2)coc2ccc(C(O)CO)cc12` (stereo not given), the ED50 in the test with Rattus norvegicus [1] is 0.57 mg/kg; in the test with Rattus norvegicus [2], over 20 mg/kg.
Turning to `CCc1ccc(O)c(C(=O)O)c1`, in the test with Rattus norvegicus [1], the ED50 was over 20 mg/kg.
The same measure, in the same setting: for `O=C(O)Cc1ccc(O)c(C(=O)O)c1` the value was over 20 mg/kg.
As to `CC(=O)OC(C)c1ccc2occ(-c3nnn[nH]3)c(=O)c2c1` (stereo not given), the ED50 in the test on Rattus norvegicus [2] is over 20 mg/kg.
Regarding `CCC(O)c1ccc2occ(-c3nnn[nH]3)c(=O)c2c1` (stereo not given), the figures for the ED50 in the test with Rattus norvegicus [1] and in the test on Rattus norvegicus [2] were 0.3 mg/kg and over 20 mg/kg, respectively.
As to `CCCC(O)c1ccc2occ(-c3nnn[nH]3)c(=O)c2c1` (stereo not given), in the test with Rattus norvegicus [1], the ED50 amounted to 1.07 mg/kg.
Same read-out and setting: for `CC(C)(O)c1ccc2occ(-c3nnn[nH]3)c(=O)c2c1` the value was 1.13 mg/kg; for `CCC(=O)c1ccc2occ(-c3nnn[nH]3)c(=O)c2c1`, 0.29 mg/kg.
Turning to `O=Cc1ccc2occ(-c3nnn[nH]3)c(=O)c2c1`, the figures for the ED50 with Rattus norvegicus [1] and in the test with Rattus norvegicus [2] were 1.1 mg/kg and over 20 mg/kg, respectively.
Consider `O=c1c(-c2nnn[nH]2)coc2ccc(CO)cc12`, for which, in the test with Rattus norvegicus [1], the ED50 was 0.34 mg/kg.
The same measure, in the same setting: for `C=Cc1ccc2occ(-c3nnn[nH]3)c(=O)c2c1` the value was 0.49 mg/kg.
Turning to `O=C([O-])c1cc(=O)c2c(OCC(O)COc3cccc4oc(C(=O)[O-])cc(=O)c34)cccc2o1.[Na+].[Na+]` [CROMOLYN SODIUM], the values for the ED50 in the test on Rattus norvegicus [1] and in the test on Rattus norvegicus [2] were 1.33 mg/kg and over 100 mg/kg, respectively.
